Compound activity from PubChem BioAssay.
In the library only some 4.1% were active in any assay of this set; here they are far more common.
KCNK3 inh = human KCNK3 channel inhibition, primary screen; O14649; CHO-KCNK3 thallium flux, FluxOR fluorescence; hits give low values; B-score at 10 µM; 340,000 compounds, 0.84% hits;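 active means B-score under library mean minus 4 SD, starting fluorescence ratio at most library mean plus 5 SD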;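 further: more negative B-score means stronger inhibition of thallium flux through KCNK3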
hERG protect = shields human hERG channel from block by proarrhythmic agents; CHO-hERG, FluxOR thallium flux, dofetilide IC70 present; activation (rescue from dofetilide block), less the hit threshold, % at 10 µM; 310,000 compounds, 0.51% hits;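 active means activation above the mean of controls blocked by dofetilide plus 5 SD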;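 further: thallium influx through hERG after potassium depolarization seen as dye fluorescence rise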
Target sequence (Q12809 whole entry, looked up): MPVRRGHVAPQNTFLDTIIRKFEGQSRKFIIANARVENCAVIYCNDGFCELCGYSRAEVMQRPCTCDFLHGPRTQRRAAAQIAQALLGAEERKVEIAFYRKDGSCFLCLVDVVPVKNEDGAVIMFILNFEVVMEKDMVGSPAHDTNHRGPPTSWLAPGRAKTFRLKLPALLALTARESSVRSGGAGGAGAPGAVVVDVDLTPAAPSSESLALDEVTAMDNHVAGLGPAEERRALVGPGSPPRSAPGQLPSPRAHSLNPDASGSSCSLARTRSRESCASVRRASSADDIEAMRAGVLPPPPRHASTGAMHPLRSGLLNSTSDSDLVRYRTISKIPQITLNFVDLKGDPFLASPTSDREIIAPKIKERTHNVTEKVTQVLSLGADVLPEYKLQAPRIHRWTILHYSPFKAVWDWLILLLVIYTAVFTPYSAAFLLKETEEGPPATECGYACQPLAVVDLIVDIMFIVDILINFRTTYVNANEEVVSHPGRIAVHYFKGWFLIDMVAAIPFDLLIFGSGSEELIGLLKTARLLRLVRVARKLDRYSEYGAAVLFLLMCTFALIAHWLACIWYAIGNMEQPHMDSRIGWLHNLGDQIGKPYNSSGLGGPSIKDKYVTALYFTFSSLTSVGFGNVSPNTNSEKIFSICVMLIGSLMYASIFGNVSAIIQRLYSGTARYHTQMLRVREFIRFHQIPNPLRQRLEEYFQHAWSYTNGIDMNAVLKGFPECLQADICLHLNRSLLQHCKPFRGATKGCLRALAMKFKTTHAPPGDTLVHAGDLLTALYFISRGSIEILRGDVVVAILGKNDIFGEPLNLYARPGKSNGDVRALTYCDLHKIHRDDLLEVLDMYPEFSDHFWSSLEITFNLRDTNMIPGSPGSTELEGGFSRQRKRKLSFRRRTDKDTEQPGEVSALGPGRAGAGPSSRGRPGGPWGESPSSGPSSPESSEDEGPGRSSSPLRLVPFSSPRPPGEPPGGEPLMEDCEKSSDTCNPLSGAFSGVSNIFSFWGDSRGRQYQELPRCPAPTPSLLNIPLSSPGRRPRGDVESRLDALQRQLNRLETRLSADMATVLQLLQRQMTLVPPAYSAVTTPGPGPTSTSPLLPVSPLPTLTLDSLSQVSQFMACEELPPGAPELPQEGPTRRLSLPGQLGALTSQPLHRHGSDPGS
KCNQ1 pot = potentiators or activators of human KCNQ1 potassium channel; P51787; CHO-K1 KCNQ1, thallium flux FluxOR fluorescence; hits give high values; B-score at 10 µM; 310,000 compounds, 0.35% hits;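 active means fluorescence ratio B-score, a plate-corrected score, at least three library SD, with initial intensity B-score within 5 SD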
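assay system = CHO-K1 cells stably expressing KCNQ1 | medium = assay buffer, equal DMSO in all wells | timing = 37 °C overnight plating, 90-min dark dye load, 20-min compound pretreatment | measured by = kinetic FluxOR thallium fluorescence, 10-s 1-Hz baseline, 110-s post-stimulus read | measure = fluorescence change relative to baseline, converted to B score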
KCNQ1 inh = inhibitors of human KCNQ1 potassium channel. 310,000 compounds, 1.3% hits. AID 2642. CHO-K1 KCNQ1, FluxOR thallium flux fluorescence; hits give high values. B-score at 10 µM. P51787;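 active means compounds whose thallium flux B-score, printed positive for inhibition, exceeds three library SD while starting fluorescence stays within three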;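 further: channel opened by potassium depolarization with thallium stimulus after 20 min compound exposure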
KCNK9 block = blocks the human KCNK9 two-pore domain potassium channel | HEK293 KCNK9, FluxOR thallium flux fluorescence; hits give low values | Q9NPC2 | B-score at 10 µM | 310,000 compounds, 1.2% hits;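 active means ratio B-score over 3 SD below the library mean, with starting fluorescence within 5 SD of its mean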;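 further: negative B-score means less thallium flux so channel inhibition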
Cl transport mod = modulators of human KCC2 chloride dependent transport; Q9H2X9; KCC2 cells, thallium flux FluoZin-2 fluorescence; B-score of Tl+ flux slope (higher = more flux/activation; lower = inhibition) at 10 µM; 190,000 compounds, 2.2% hits;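 active means thallium flux slope and its plate-corrected score both differing from the plate sample mean at a set confidence after two filtering rounds, in either direction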;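 further: slope of fluorescence scaled to starting intensity during 10 to 20 s after thallium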
KCNK9 inh conf = human KCNK9 inhibitor confirmation | inhibition, % at 10 µM | HEK293 KCNK9 cells, FluxOR thallium flux fluorescence | shares compounds with KCNK9 block | AID 492992 | 4,900 compounds, 43% hits;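 active means thallium signal inhibited by more than 5 SD of the compound-free buffer control wells, on both duplicate plates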
Kir2-1 spec = tests whether KCNK9 modulators also affect mouse Kir2.1; shares compounds with KCNK9 block; Kir2.1 cells, FluxOR thallium flux fluorescence; inhibition, % at 10 µM; 4,900 compounds, 4% hits; AID 492993;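 active means thallium signal drop more than 5 SD beyond the mean of the no-compound control wells, seen in both duplicate plates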;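 further: signal is fluorescence rise after thallium addition divided by baseline fluorescence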
HEK293 Tl ctr = second counter-screen for KCNK9 modulators: effect in non-induced cells; inhibition, % at 10 µM; 4,900 compounds, 40% hits; shares compounds with KCNK9 block; non-induced KCNK9-HEK293, FluxOR thallium flux;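 active means thallium signal drop beyond 5 SD of the untreated control mean, on both duplicate plates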
KCNK3 confirm = confirmation of human KCNK3 two-pore domain potassium channel inhibitors; shares compounds with KCNK3 inh; CHO-KCNK3 thallium flux, FluxOR fluorescence; 0% buffer, 100% carvedilol maximal block; ratio percent of control, % at 10 µM; 2,400 compounds, 99% hits; AID 651638;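 active means ratio percent of control, averaged over triplicates, above buffer control mean plus 5 SD, cut at about 64% in these data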;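 further: ratio is the fluorescence rise from min to max over baseline after thallium stimulus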
KCNK3 noninduced = activity in cells without induced KCNK3 expression; 2,400 compounds, 40% hits; non-induced KCNK3 parental cells, FluxOR thallium flux; hits give low values; thallium flux ratio (lower = more inhibition) at 10 µM; shares compounds with KCNK3 inh;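 active means thallium flux ratio, averaged over three wells, more than 5 SD below the buffer control mean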;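 further: host cells are CHO cells without KCNK3 induction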
Numbers stand for hits.

What do the screens show for `Cc1sc(N/N=C/c2cc([N+](=O)[O-])ccc2O)nc1-c1ccccc1`?
KCNK3 inh: inactive; hERG protect: inactive; KCNQ1 pot: inactive; KCNQ1 inh: inactive; KCNK9 block: inactive; Cl transport mod: inactive

Results for Cc1ccc(C(=O)N2CCCC(C(F)(F)F)C2)cc1S(=O)(=O)N1CCOCC1 (stereo not drawn) ?
KCNK3 inh: inactive

How did CC(C)=CCC/C(C)=C/COc1ccc2ccc(=O)oc2c1 do in these assays?
KCNK3 inh: -9.2; hERG protect: inactive; KCNQ1 pot: inactive; KCNQ1 inh: inactive; KCNK9 block: -19.3; Cl transport mod: inactive; KCNK9 inh conf: 68.5%; Kir2-1 spec: inactive; HEK293 Tl ctr: 46.5%; KCNK3 confirm: 93.0; KCNK3 noninduced: inactive

What do the screens show for `COC(=O)c1cc(C)sc1NC(=S)N1CCN(CCc2ccccc2)CC1`?
KCNK3 inh: -10; hERG protect: inactive; KCNQ1 pot: inactive; KCNQ1 inh: inactive; KCNK9 block: inactive; Cl transport mod: inactive; KCNK9 inh conf: inactive; Kir2-1 spec: inactive; HEK293 Tl ctr: inactive; KCNK3 confirm: 104; KCNK3 noninduced: inactive

Results for Cc1ccnc(NC(=S)N2CCN(c3cccc(C(F)(F)F)c3)CC2)c1 ?
KCNK3 inh: inactive; hERG protect: inactive; KCNQ1 pot: inactive; KCNQ1 inh: inactive; KCNK9 block: inactive; KCNK9 inh conf: inactive; Kir2-1 spec: inactive; HEK293 Tl ctr: inactive

Results for CCCCC(Sc1nc(C)c(Cc2ccccc2)c(=O)[nH]1)C(=O)O (stereo not drawn) ?
KCNK3 inh: -9; hERG protect: inactive; KCNQ1 pot: inactive; KCNQ1 inh: inactive; KCNK9 block: inactive; KCNK3 confirm: inactive; KCNK3 noninduced: inactive

Results for CCOC(=O)c1cc(NC(=O)Nc2ccc(Br)cc2)c(C)nc1C ?
KCNK3 inh: inactive; hERG protect: inactive; KCNQ1 pot: inactive; KCNQ1 inh: inactive; KCNK9 block: inactive; Cl transport mod: inactive; KCNK9 inh conf: inactive; Kir2-1 spec: inactive; HEK293 Tl ctr: inactive

What do the screens show for `Cc1ccc(C)c(NC(=O)CCN2CC(C)CC(C)C2)c1` (stereo not drawn)?
KCNK3 inh: inactive; hERG protect: inactive; KCNQ1 pot: inactive; KCNQ1 inh: inactive; KCNK9 block: inactive

How did CC(C)=CCOc1ccc2ccc(=O)oc2c1 do in these assays?
KCNK3 inh: -9.25; hERG protect: inactive; KCNQ1 pot: inactive; KCNQ1 inh: inactive; KCNK9 block: -11.6; Cl transport mod: inactive; KCNK9 inh conf: 37.0%; Kir2-1 spec: inactive; HEK293 Tl ctr: 34.5%; KCNK3 confirm: 118.7; KCNK3 noninduced: inactive

How did COc1ccc(CN(C(=O)/C=C/c2ccccc2Cl)C2CCS(=O)(=O)C2)cc1 (stereo not drawn) do in these assays?
KCNK3 inh: -11; hERG protect: inactive; KCNQ1 pot: inactive; KCNQ1 inh: inactive; KCNK9 block: -14; Cl transport mod: inactive; KCNK9 inh conf: 49%; Kir2-1 spec: inactive; HEK293 Tl ctr: 32%; KCNK3 confirm: 103; KCNK3 noninduced: 0.15

Results for COc1ccc(-c2cc(C(=O)Nc3ccccc3N3CCOCC3)c3ccccc3n2)cc1OC ?
KCNK3 inh: -8.7; hERG protect: inactive; KCNQ1 pot: inactive; KCNQ1 inh: inactive; KCNK9 block: inactive; Cl transport mod: inactive; KCNK3 confirm: 95; KCNK3 noninduced: 0.13

How did COc1ccc(NS(=O)(=O)c2ccc3nc(COc4cccc5ccccc45)[nH]c3c2)cc1 do in these assays?
KCNK3 inh: inactive; hERG protect: inactive; KCNQ1 pot: inactive; KCNQ1 inh: inactive; KCNK9 block: inactive; Cl transport mod: inactive; KCNK9 inh conf: inactive; Kir2-1 spec: inactive; HEK293 Tl ctr: inactive

Results for O=C(OCC(=O)N(CCc1ccccc1)Cc1ccccc1)c1ccccc1NCCO ?
KCNK3 inh: -9.93; hERG protect: inactive; KCNQ1 pot: inactive; KCNQ1 inh: inactive; KCNK9 block: -9.48; KCNK9 inh conf: 55.5%; Kir2-1 spec: inactive; HEK293 Tl ctr: inactive; KCNK3 confirm: 95.0; KCNK3 noninduced: inactive

Results for Cc1ccc(NC(=O)CN2C(=O)S/C(=C\c3cccn3-c3cccc(C(=O)O)c3)C2=O)cc1C ?
KCNK3 inh: inactive; hERG protect: inactive; KCNQ1 pot: inactive; KCNQ1 inh: inactive; KCNK9 block: inactive; Cl transport mod: inactive

Results for CN(C)c1nccc(Nc2ccccc2)c1C#N ?
KCNK3 inh: inactive; hERG protect: inactive; KCNQ1 pot: inactive; KCNQ1 inh: inactive; KCNK9 block: inactive; Cl transport mod: inactive

How did CCn1nnnc1NCc1ccc(Cl)cc1 do in these assays?
KCNK3 inh: inactive; hERG protect: inactive; KCNQ1 pot: inactive; KCNQ1 inh: inactive; KCNK9 block: inactive

How did NCCc1c(-c2ccccc2)n(-c2ccccc2)c2ccccc12 do in these assays?
KCNK3 inh: inactive; hERG protect: inactive; KCNQ1 pot: inactive; KCNQ1 inh: 13; KCNK9 block: -9.88; Cl transport mod: inactive; KCNK9 inh conf: 54.5%; Kir2-1 spec: 62.5%; HEK293 Tl ctr: 36.5%; KCNK3 confirm: 135.7; KCNK3 noninduced: inactive

How did O=C(CSc1n[nH]c(-c2cccnc2)n1)Nc1cccc(Cl)c1 do in these assays?
KCNK3 inh: inactive; hERG protect: inactive; KCNQ1 pot: inactive; KCNQ1 inh: inactive; KCNK9 block: inactive

Results for Cc1ccc(C(=O)CCC(=O)OCc2nnc(-c3ccccc3)o2)cc1 ?
KCNK3 inh: inactive; hERG protect: inactive; KCNQ1 pot: inactive; KCNQ1 inh: inactive; KCNK9 block: inactive

What do the screens show for `CCCn1c(=O)c(C(=O)Nc2ccccc2C(=O)OCC)c(O)c2ccccc21`?
KCNK3 inh: -8.87; hERG protect: inactive; KCNQ1 pot: inactive; KCNQ1 inh: inactive; KCNK9 block: -9.16; Cl transport mod: inactive; KCNK9 inh conf: 53.5%; Kir2-1 spec: inactive; HEK293 Tl ctr: 37.5%; KCNK3 confirm: 91.7; KCNK3 noninduced: inactive
